Measured values reported in ChEMBL document CHEMBL1122071, “Avermectin acyl derivatives with anthelmintic activity” (1982).

How the values were obtained:
Assay type in all cases: functional
Trichostrongylus axei [1] = experiment: Anthelmintic efficacy against Trichostrongylus axei (T.a) in sheep at dose of 0.25 mg/kg administered orally; 0-19%
Procedure, shortened: (§1)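 Lambs experimentally infected with mixed gastrointestinal nematodes (H. contortus, O. circumcincta, T. axei, T. colubriformis, C. oncophora, Oe. columbianum) were dosed orally, 1–3 sheep per dose. An untreated infected group of 6 was included, with worm burdens given as the geometric mean number of worms per lamb. Efficacy was scored against adult and, where listed, EL4 stages.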

[2] = tested on: Trichostrongylus colubriformis; experiment: Anthelmintic efficacy against Trichostrongylus colubriformis (T.c) in sheep at dose of 0.25 mg/kg administered orally; 0-19%; procedure, shortened: as §1
[3] = tested on: Teladorsagia circumcincta; experiment: Anthelmintic efficacy against adult Ostertagia circumcincta (O. c) in sheep at dose of 0.25 mg/kg administered orally; 0-19%; procedure, shortened: as §1
[4] = tested on: Trichostrongylus colubriformis; experiment: Minimal dose necessary to eliminate > 83% of Trichostrongylus colubriformis infection in gerbils
[5] = tested on: Oesophagostomum columbianum; experiment: Anthelmintic efficacy against Oseophagostomum columbianum (Oe. c) in sheep at dose of 0.25 mg/kg administered orally; 20-59%; procedure, shortened: as §1
Cooperia oncophora [6] = experiment: Anthelmintic efficacy against adult Cooperia oncopphora (C.o) in sheep at dose of 0.25 mg/kg administered orally; 60-89%; procedure, shortened: as §1
Haemonchus contortus [7] = experiment: Anthelmintic efficacy against adult Haemonchus contortus (H.c) in sheep at dose of 0.25 mg/kg administered orally; 20-59%; procedure, shortened: as §1
Trichostrongylus axei [8] = experiment: Anthelmintic efficacy against Trichostrongylus axei (T.a) in sheep at dose of 0.25 mg/kg administered orally; settings: route oral; procedure, shortened: as §1
[9] = tested on: Oesophagostomum columbianum; experiment: Anthelmintic efficacy against Oseophagostomum columbianum (Oe. c) in sheep at dose of 0.25 mg/kg administered orally; settings: route oral; procedure, shortened: as §1
[10] = tested on: Trichostrongylus colubriformis; experiment: Anthelmintic efficacy against Trichostrongylus colubriformis (T.c) in sheep at dose of 0.25 mg/kg administered orally; settings: route oral; procedure, shortened: as §1
Haemonchus contortus [11] = experiment: Anthelmintic efficacy against adult Haemonchus contortus (H.c) in sheep at dose of 0.25 mg/kg administered orally; settings: route oral; procedure, shortened: as §1
Cooperia oncophora [12] = experiment: Anthelmintic efficacy against adult Cooperia oncopphora (C.o) in sheep at dose of 0.25 mg/kg administered orally; settings: route oral; procedure, shortened: as §1
[13] = tested on: Teladorsagia circumcincta; experiment: Anthelmintic efficacy against adult Ostertagia circumcincta (O. c) in sheep at dose of 0.25 mg/kg administered orally; settings: route oral; procedure, shortened: as §1

## CC[C@H](C)[C@H]1O[C@]2(CC(OC(C)=O)[C@@H]1C)C[C@@H]1C[C@@H](C/C=C(\C)[C@@H](OC3CC(OC)C(OC4CC(OC)C(O)C(C)O4)C(C)O3)[C@@H](C)/C=C/C=C3\CO[C@@H]4[C@H](OC)C(C)=C[C@@H](C(=O)O1)[C@]34O)O2 (some centres undefined)
Trichostrongylus axei [1]
  Efficacy: 0%
[2]
  Efficacy: 0%
[3]
  Efficacy: 0%
[4]
  Dose: 0.25 mg/kg
[5]
  Efficacy: 20%
Cooperia oncophora [6]
  Efficacy: 60%
Haemonchus contortus [7]
  Efficacy: 20%

## CC[C@H](C)[C@H]1O[C@]2(CC(OC(C)=O)[C@@H]1C)C[C@@H]1C[C@@H](C/C=C(\C)[C@@H](OC3CC(OC)C(OC4CC(OC)C(OC(C)=O)C(C)O4)C(C)O3)[C@@H](C)/C=C/C=C3\CO[C@@H]4[C@H](OC(C)=O)C(C)=C[C@@H](C(=O)O1)[C@]34O)O2 (some centres undefined)
[4]
  Dose: 0.5 mg/kg

## CC[C@H](C)[C@H]1O[C@]2(C=C[C@@H]1C)C[C@@H]1C[C@@H](C/C=C(\C)[C@@H](O[C@H]3C[C@@H](OC)[C@@H](O[C@H]4C[C@@H](OC)[C@@H](OC(=O)CNC(C)=O)[C@H](C)O4)[C@H](C)O3)[C@@H](C)/C=C/C=C3\CO[C@@H]4[C@H](O)C(C)=C[C@@H](C(=O)O1)[C@]34O)O2
[4]
  Dose: 0.025 mg/kg

## CC[C@H](C)[C@H]1O[C@]2(CC(O)[C@@H]1C)C[C@@H]1C[C@@H](C/C=C(\C)[C@@H](OC3CC(OC)C(OC4CC(OC)C(OC(C)=O)C(C)O4)C(C)O3)[C@@H](C)/C=C/C=C3\CO[C@@H]4[C@H](OC)C(C)=C[C@@H](C(=O)O1)[C@]34O)O2 (some centres undefined)
[4]
  Dose: 0.06 mg/kg
Trichostrongylus axei [8]
  Efficacy: >90%
[9]
  Efficacy: >90%
[10]
  Efficacy: >90%
Haemonchus contortus [11]
  Efficacy: >90%
Cooperia oncophora [12]
  Efficacy: >90%
[13]
  Efficacy: >90%

## CC[C@H](C)[C@H]1O[C@]2(C=C[C@@H]1C)C[C@@H]1C[C@@H](C/C=C(\C)[C@@H](O[C@H]3C[C@@H](OC)[C@@H](O[C@H]4C[C@@H](OC)[C@@H](OC(=O)C(C)(C)C)[C@H](C)O4)[C@H](C)O3)[C@@H](C)/C=C/C=C3\CO[C@@H]4[C@H](O)C(C)=C[C@@H](C(=O)O1)[C@]34O)O2
[4]
  Dose: 0.5 mg/kg

## CC[C@H](C)[C@H]1O[C@]2(C=C[C@@H]1C)C[C@@H]1C[C@@H](C/C=C(\C)[C@@H](O[C@H]3C[C@@H](OC)[C@@H](O[C@H]4C[C@@H](OC)[C@@H](O)[C@H](C)O4)[C@H](C)O3)[C@@H](C)/C=C/C=C3\CO[C@@H]4[C@H](O[Si](C)(C)C(C)(C)C)C(C)=C[C@@H](C(=O)O1)[C@]34O)O2
[4]
  Dose: >2.5 mg/kg

## CC[C@H](C)[C@H]1O[C@]2(CC(O)[C@@H]1C)C[C@@H]1C[C@@H](C/C=C(\C)[C@@H](OC3CC(OC)C(OC4CC(OC)C(O)C(C)O4)C(C)O3)[C@@H](C)/C=C/C=C3\CO[C@@H]4[C@H](O)C(C)=C[C@@H](C(=O)O1)[C@]34O)O2 (some centres undefined) [AVERMECTIN B2A]
[4]
  Dose: 0.0125 mg/kg
